Columns and labels:
[1] = system: lysine-specific demethylase 1; settings: cited from earlier work
ERO1α [2] = settings: read-out: IC50 (ERO1α); cited from earlier work
Mao-A = settings: read-out: IC50 (Mao-A); cited from earlier work
ERO1α [3] = settings: read-out: KD (ERO1α); cited from earlier work
C57BL/6 mice [4] = experiment: Tail bleeding time and hemoglobin content; type: in vivo, mouse; settings: iv 5 μg/g BW
C57BL/6 mice [5] = experiment: FeCl3-induced carotid arterial thrombosis; type: in vivo, mouse; settings: iv 5 μg/g BW; 7% or 10% FeCl3
In short: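 Male and female mice, 8–12 weeks, were anaesthetised with ip ketamine/xylazine. A 2 × 2 mm filter disc carrying 1.2 μL of 7 or 10% FeCl3 was placed on the carotid artery for 2 min. Flow was monitored by Doppler flow meter. TTO was the time from disc removal to stable occlusion (no flow for 5 min).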

Recombinant human ERO1α = molecular target: T1, Recombinant human ERO1α (Homo sapiens, UniProt Q96HE7); experiment: fluorescence-based ERO1α activity assay; type: biochemical; settings: 0.01–1 μM FAD
T1 sequence (Q96HE7 24-468): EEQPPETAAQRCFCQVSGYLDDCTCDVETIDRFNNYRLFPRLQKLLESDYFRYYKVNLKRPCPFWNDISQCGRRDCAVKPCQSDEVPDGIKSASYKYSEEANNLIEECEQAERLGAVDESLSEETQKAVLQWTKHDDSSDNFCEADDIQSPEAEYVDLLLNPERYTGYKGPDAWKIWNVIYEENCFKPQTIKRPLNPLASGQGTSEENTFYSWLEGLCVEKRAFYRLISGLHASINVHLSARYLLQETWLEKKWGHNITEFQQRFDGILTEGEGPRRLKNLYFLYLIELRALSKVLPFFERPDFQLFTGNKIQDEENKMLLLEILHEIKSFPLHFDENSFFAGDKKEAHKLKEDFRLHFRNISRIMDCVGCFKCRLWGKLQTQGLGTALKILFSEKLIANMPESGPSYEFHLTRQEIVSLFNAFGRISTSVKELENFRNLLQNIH

In the case of CN(C)c1ccc(/C=C2\Oc3cc(O)ccc3C2=O)cc1 [Compound T151742], the “binding to lysine-specific demethylase 1” value [1] is given as “does not bind”, the IC50 (ERO1α [2]) is given as 8.7 µM and the IC50 (Mao-A) is given as 1 µM. For the same compound, the Kd (ERO1α [3]) was 31.4 µM.
In the case of eptifibatide, the “tail bleeding times and blood loss” value (C57BL/6 mice [4]) is reported as “markedly increased both” and the “time to occlusion (TTO)” value (C57BL/6 mice [5]) is reported as “significantly prolonged TTO irrespective of the FeCl3 concentration”.
With Cc1cc2nc3c(=O)[nH]c(=O)nc-3n(C[C@H](O)[C@H](O)[C@H](O)COP(=O)(O)OP(=O)(O)OC[C@H]3O[C@@H](n4cnc5c(N)ncnc54)[C@H](O)[C@@H]3O)c2cc1C [FAD, flavin adenine dinucleotide] the “effect of exogenous FAD on ERO1α activity” value (Recombinant human ERO1α) was “significantly increased ERO1α activity”.
